Experimental data of several laboratories.
Lines come from different studies, so protocols differ.
Target: Cytoplasmic tyrosine-protein kinase BMX (BMX, Homo sapiens, UniProt P51813)

| SMILES | test | setting | quantity | result |
| --- | --- | --- | --- | --- |
| O=C1c2ccccc2-c2n[nH]c3cccc1c23 | enzyme activity, inhibitor | 0.5 µM | activity vs control | 90.8% |
| O=C(NCc1ncc(C(F)(F)F)cc1Cl)c1ccc2c(c1)C1(CCS(=O)(=O)CC1)[C@H](C1CC1)N2S(=O)(=O)c1ccc(F)cc1 | cell-free assay, competition with immobilised ligand | 1 µM | remaining binding | 100% |
| C=CC(=O)Nc1cc(Nc2nccc(Nc3cc(Cl)c(F)cc3C(C)(C)O)n2)c(OC)cc1N1CC[C@@H](N(C)C)C1 | enzyme activity, inhibitor | 1 µM | inhibition | 80% |
| O=C1Nc2ccc(Cl)cc2C1=Cc1cc(Cl)c(O)c(Cl)c1 | cell-free assay | 0.5 µM | remaining signal | 94.8% |
| Cc1nccc(COC(=O)N2C[C@@H]3[C@@H](CNC(=O)c4ccc5[nH]nnc5c4)[C@@H]3C2)n1 | cell-free assay, competition with immobilised ligand | 1 µM | remaining binding | 88% |
| CC/C(=N\NC(=O)NCc1cccc(O)c1)c1ccc(O)c(C)c1O | enzyme activity, inhibitor | 0.1 µM | inhibition | 3% |
| CNc1cccc2cc(C(=O)Nc3ccc(C(=O)O)cc3)c(=O)[nH]c12 | enzyme activity, inhibitor | 10 µM | inhibition | 9.1% |
| COc1cc2nccc(Oc3ccc(NC(=O)c4c5n(n(-c6ccc(F)cc6)c4=O)CCCC5)cc3)c2cc1OC | enzyme activity, inhibitor | 0.1 µM | inhibition | 22% |
| CN(C)C1CCN(CC#Cc2nn(C3CCCC3)c3nc(NCc4ccccc4)ncc23)C1 (stereo not drawn) | enzyme activity, inhibitor, FRET | 0.1 µM | inhibition | 11% |
| N#CCCc1ccc2c(c1)-c1[nH]c3ccc([N+](=O)[O-])cc3c1CC(=O)N2 | cell-free assay | 0.5 µM | remaining signal | 99.5% |
| CN(c1ccnc(CNc2nc(Nc3ccc4c(c3)CC(=O)N4)ncc2C(F)(F)F)n1)S(C)(=O)=O | cell-free assay, competition with immobilised ligand | 1 µM | remaining binding | 80% |
| Cn1c2c(c3ccc(Cl)c(Cl)c31)C(C#N)C(C)(C)NC2=O (stereo not drawn) | thermal stability, DSF | 10 µM | ΔTm | -0.1 °C |
| Cc1ccc(NC(=O)c2ccc(C)c(C(F)(F)F)c2)cc1C#Cc1nn(C2CCC(O)CC2)c2ncnc(N)c12 (stereo not drawn) | cell-free assay | 10 µM | remaining signal | -1% |
| O=C1NC(=O)c2cc(Nc3ccc(F)cc3)c(Nc3ccc(F)cc3)cc21 | cell-free assay | 0.5 µM | remaining signal | 95.3% |
| N#CC1c2c([nH]c3c(Cl)c(Cl)ccc23)C(=O)NC12CCCCC2 (racemic) | thermal stability, DSF | 10 µM | ΔTm | -0.1 °C |
| CCN(CC)CCNC(=O)c1c(C)[nH]c(/C=C2\C(=O)Nc3ccc(F)cc32)c1C | enzyme activity, inhibitor | 10 µM | inhibition | 41% |
| Cn1c2c(c3ccccc31)C(C#N)C(C)(C)NC2=O (stereo not drawn) | thermal stability, DSF | 10 µM | ΔTm | -0.4 °C |

| SMILES | test | setting | quantity | result |
| --- | --- | --- | --- | --- |
| CNc1cc2c(Nc3cccc(Br)c3)ncnc2cn1 | enzyme activity, inhibitor | 0.5 µM | remaining activity | 93.9% |
| Cn1cc(Cl)c2c(Oc3c(F)cc(Nc4cc(Cl)nc(N)n4)cc3F)ccnc21 | cell-free assay, competition with immobilised ligand | 0.1 µM | remaining binding | 97% |
| Cn1c2c(c3ccc(Cl)c(Cl)c31)C(C#N)C1(CCNCC1)NC2=O (racemic) | thermal stability, DSF | 10 µM | ΔTm | -0.3 °C |
| FC(F)(F)c1ccc2c(c1)nc(-c1cccnc1)n2C1CC1 | cell-free assay, competition with immobilised ligand | 1 µM | remaining binding | 100% |
| Cn1c2c(c3ccc(Cl)c(Cl)c31)C(C#N)C1(CCCCC1)NC2=O (racemic) | thermal stability, DSF | 10 µM | ΔTm | 0.1 °C |
| Cc1cc(NC(=O)c2cccc3cc(-c4cccc5[nH]nc(N)c45)ccc23)ccc1F | enzyme activity, inhibitor | 0.1 µM | activity vs control | 108% |
| Cc1ccc(Nc2nccc(N(C)c3ccc4c(C)n(C)nc4c3)n2)cc1S(N)(=O)=O | enzyme activity, inhibitor | 0.3 µM | inhibition | 8% |
| Fc1ccc(-c2nc3n(c2-c2ccncc2)CCS3)cc1 | enzyme activity, inhibitor | 0.5 µM | remaining activity | 104% |
| Cn1cncc1C1=CN(c2ncnc3[nH]cnc23)CCS1 | enzyme activity, inhibitor, radiometric | 50 nM | inhibition | 13.9% |
| O=c1cc(-c2cccc3c2Sc2ccccc2S3)oc(N2CCOCC2)c1 | enzyme activity, inhibitor | 0.5 µM | remaining activity | 112% |
| CC(=O)C1=C(C)N(c2cccc(C(F)(F)F)c2)C(=O)N[C@@H]1c1ccc(C#N)nc1 | cell-free assay, competition with immobilised ligand | 1 µM | remaining binding | 97.4% |
| Oc1ccc(-c2nc(-c3ccncc3)c(-c3ccc(F)cc3)[nH]2)cc1 | cell-free assay | 0.5 µM | remaining signal | 93.9% |
| Cc1nc(N2CC[C@@H](O)C2)ncc1-c1cc(C(F)(F)F)cc2[nH]ncc12 | cell-free assay, competition with immobilised ligand | 1 µM | remaining binding | 100% |
| CNC(=O)c1cc(Oc2ccc(NC(=O)Nc3ccc(Cl)c(C(F)(F)F)c3)cc2)ccn1 | enzyme activity, inhibitor | 0.3 µM | inhibition | -3% |
| CCOC(=O)c1cc2cc(-c3cc(C(=O)NCc4ccc(C(=O)O)cc4)nn3C)ccc2[nH]1 | cell-free assay, competition with immobilised ligand | 0.1 µM | remaining binding | 82% |
| COc1cc2ncnc(Nc3ccc(Oc4ccccc4)cc3C)c2cc1OC | enzyme activity, inhibitor | 1 µM | inhibition | 35% |
